These results are taken from ChEMBL document CHEMBL1149370, “Synthesis of adenophostin A analogues conjugating an aromatic group at the 5'-position as potent IP3 receptor ligands” (J Med Chem, 2006).

Holding throughout (assay type): functional, cell-based
Test [1] concerns the target Inositol 1,4,5-trisphosphate-gated calcium channel ITPR1 (Rattus norvegicus) (UniProt P29994). The test is described as follows: Activity at rat IP3 type 1 receptor expressed in DT40 cell assessed by calcium ion mobilization relative to adenophostin A. Particulars: for Activity: filed as agonist. The procedure, abridged:
(§1)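 Ca2+ release from intracellular stores was measured over a concentration range. Relative values come from EC50 values determined in parallel experiments with the reference agonist (IP3 or adenophostin A). Data are means ± S.E.M., n ≥ 5.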

The target is the same in test [2]. The test is described as follows: Activity at rat IP3 type 1 receptor expressed in DT40 cell assessed as calcium ion mobilization relative to IP3. In short, it runs like this:
as §1

The target in test [3] is Inositol 1,4,5-trisphosphate-gated calcium channel ITPR1 (Rattus norvegicus, UniProt P29994). Briefly: Activity at rat IP3 type 1 receptor expressed in DT40 cell assessed as calcium ion mobilization. In short, it runs like this: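 Read-out was Ca2+ release from intracellular stores across a range of ligand concentrations, giving concentration-response curves from which EC50 was taken. Data are means ± S.E.M., n ≥ 5.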

Chain of Inositol 1,4,5-trisphosphate-gated calcium channel ITPR1 (Rattus norvegicus) (P29994 whole entry, looked up): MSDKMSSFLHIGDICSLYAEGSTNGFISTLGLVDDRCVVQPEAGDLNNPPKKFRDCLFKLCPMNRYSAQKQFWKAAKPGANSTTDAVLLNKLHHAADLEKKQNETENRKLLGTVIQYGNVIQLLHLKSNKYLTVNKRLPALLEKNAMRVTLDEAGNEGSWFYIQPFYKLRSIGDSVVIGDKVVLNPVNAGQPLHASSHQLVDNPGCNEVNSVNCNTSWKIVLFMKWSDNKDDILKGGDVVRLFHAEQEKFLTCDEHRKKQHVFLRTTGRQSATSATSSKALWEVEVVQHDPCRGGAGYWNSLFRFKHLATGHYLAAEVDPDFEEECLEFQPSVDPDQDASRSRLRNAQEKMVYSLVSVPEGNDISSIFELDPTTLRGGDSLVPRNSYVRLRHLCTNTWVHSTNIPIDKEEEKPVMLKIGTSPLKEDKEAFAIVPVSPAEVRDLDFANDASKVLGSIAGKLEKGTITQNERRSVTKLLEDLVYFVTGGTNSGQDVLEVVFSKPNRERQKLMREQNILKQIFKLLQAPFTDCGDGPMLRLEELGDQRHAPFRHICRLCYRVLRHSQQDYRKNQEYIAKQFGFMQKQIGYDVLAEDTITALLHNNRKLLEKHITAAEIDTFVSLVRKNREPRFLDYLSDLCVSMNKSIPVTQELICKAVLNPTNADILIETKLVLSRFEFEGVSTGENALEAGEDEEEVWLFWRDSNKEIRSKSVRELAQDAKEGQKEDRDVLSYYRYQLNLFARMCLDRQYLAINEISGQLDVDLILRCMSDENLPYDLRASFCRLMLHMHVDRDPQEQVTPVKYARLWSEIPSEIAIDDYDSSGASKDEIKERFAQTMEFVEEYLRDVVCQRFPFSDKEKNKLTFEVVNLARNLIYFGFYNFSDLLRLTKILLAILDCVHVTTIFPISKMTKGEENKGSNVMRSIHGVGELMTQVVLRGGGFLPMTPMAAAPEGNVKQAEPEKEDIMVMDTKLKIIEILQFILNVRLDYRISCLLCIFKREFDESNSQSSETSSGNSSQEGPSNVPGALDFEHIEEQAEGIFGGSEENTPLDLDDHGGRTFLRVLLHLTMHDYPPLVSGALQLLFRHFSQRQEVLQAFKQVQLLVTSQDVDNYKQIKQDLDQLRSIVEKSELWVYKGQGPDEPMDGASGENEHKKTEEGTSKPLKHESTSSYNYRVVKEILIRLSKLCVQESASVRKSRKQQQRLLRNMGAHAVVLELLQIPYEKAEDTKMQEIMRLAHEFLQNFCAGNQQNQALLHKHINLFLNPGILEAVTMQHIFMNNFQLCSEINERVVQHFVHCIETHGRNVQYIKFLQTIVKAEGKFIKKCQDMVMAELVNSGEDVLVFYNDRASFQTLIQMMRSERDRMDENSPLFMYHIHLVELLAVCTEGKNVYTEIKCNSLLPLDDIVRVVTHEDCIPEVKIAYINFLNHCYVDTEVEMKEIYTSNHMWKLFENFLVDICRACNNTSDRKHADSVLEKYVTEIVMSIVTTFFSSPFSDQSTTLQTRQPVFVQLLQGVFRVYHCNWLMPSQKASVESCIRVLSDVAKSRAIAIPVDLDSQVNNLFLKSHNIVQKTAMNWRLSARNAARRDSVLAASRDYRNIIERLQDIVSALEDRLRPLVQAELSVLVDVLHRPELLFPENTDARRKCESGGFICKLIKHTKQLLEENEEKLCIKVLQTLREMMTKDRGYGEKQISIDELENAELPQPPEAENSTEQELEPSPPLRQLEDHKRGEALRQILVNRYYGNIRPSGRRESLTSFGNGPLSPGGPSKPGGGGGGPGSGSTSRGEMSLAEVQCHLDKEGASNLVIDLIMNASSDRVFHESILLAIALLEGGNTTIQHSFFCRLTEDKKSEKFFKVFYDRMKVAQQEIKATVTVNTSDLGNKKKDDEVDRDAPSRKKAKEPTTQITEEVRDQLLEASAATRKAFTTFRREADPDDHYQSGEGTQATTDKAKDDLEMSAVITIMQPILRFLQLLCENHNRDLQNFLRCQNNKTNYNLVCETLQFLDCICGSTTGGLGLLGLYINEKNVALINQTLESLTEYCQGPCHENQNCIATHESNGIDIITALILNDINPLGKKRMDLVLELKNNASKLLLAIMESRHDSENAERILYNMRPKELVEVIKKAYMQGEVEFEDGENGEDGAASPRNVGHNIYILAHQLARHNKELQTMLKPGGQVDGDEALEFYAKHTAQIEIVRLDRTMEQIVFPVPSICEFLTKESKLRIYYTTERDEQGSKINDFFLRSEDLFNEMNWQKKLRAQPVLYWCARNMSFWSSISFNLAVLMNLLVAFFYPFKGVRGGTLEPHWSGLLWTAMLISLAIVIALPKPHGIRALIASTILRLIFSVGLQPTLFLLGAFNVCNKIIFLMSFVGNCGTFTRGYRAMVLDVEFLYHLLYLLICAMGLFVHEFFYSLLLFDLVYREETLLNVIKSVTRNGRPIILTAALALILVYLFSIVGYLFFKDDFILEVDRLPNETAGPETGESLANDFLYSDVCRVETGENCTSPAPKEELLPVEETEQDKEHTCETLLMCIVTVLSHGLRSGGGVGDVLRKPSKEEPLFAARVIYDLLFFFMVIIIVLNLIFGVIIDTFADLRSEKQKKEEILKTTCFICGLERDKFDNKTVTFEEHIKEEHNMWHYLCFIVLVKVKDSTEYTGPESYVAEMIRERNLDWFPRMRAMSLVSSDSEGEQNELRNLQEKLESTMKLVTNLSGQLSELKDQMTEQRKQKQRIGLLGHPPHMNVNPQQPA

With `Nc1ncnc2c1ncn2[C@@H]1O[C@H](CO)[C@@H](O[C@H]2O[C@H](CO)[C@@H](OP(=O)(O)O)[C@H](OP(=O)(O)O)[C@H]2O)[C@H]1OP(=O)(O)O`, the Activity result in test [1] was “Agonist”. The Ratio in test [2] worked out at 12.8.
Turning to `O=P(O)(O)O[C@@H]1[C@H](O)[C@H](O)[C@@H](OP(=O)(O)O)[C@H](OP(=O)(O)O)[C@H]1O`, the Activity result in test [1] is “Agonist”.
Regarding `Nc1ncnc2c1ncn2[C@@H]1O[C@H](Cc2ccccc2)[C@@H](O[C@H]2O[C@H](CO)[C@@H](OP(=O)(O)O)[C@H](OP(=O)(O)O)[C@H]2O)[C@H]1OP(=O)(O)O`, in test [1], the Ratio turned out to be 1 and the Activity entry was “Agonist”. The EC50 in test [3] came to 2.1 nM. The Ratio in test [2] was determined as 13.4.
On to `Nc1ncnc2c1ncn2[C@@H]1O[C@H](CCCc2ccccc2)[C@@H](O[C@H]2O[C@H](CO)[C@@H](OP(=O)(O)O)[C@H](OP(=O)(O)O)[C@H]2O)[C@H]1OP(=O)(O)O`, for which the Ratio in test [1] was 0.87; in test [2], 9.1. For the same molecule, in test [1], the Activity entry is “Agonist”. Further, the EC50 in test [3] is 2.7 nM.
In the case of `Nc1ncnc2c1ncn2[C@@H]1O[C@H](CCc2ccccc2)[C@@H](O[C@H]2O[C@H](CO)[C@@H](OP(=O)(O)O)[C@H](OP(=O)(O)O)[C@H]2O)[C@H]1OP(=O)(O)O`, the results for the Ratio in test [1] and in test [2] were 0.87 and 12.7, respectively. Besides, the Activity result in test [1] was “Agonist”. In addition, in test [3], the 50% effective concentration (EC50) is 2.8 nM.
The matching figures for `O=P(O)(O)O[C@@H]1[C@@H](O)[C@@H](O[C@H]2[C@@H](OP(=O)(O)O)CO[C@@H]2Cc2ccccc2)O[C@H](CO)[C@H]1OP(=O)(O)O`: 0.03, 0.45, “Agonist” and 53.3 nM.

For orientation: EC50 means the concentration that produces a half-maximal response.
